Reference: PMC6104635 (ACS chemical neuroscience, 2018)
“And” between values parts separate entries of the source, which are not always exact repeats. Equal entries are not always repeated.

Key:
Assay type in all cases: cell-based
human M5 = molecular target: T1, human M5 (Homo sapiens, UniProt P08912); test: calcium mobilization assay, hM5-CHO cells, FDSS7000
T1 sequence (P08912 1-532): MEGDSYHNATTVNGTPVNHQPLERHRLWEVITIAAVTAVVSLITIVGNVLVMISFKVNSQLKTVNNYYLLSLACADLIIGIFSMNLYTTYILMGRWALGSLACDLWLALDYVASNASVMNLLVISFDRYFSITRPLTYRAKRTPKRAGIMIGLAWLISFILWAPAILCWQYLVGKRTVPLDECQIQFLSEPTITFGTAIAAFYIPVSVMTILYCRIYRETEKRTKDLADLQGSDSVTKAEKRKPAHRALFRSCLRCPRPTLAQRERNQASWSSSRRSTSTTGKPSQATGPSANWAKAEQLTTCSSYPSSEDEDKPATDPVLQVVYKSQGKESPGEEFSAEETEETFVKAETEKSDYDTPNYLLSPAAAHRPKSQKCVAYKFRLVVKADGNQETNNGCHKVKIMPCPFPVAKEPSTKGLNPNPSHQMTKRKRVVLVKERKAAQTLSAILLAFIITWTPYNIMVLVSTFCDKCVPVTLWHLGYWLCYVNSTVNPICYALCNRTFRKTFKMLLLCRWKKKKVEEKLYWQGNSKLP
Method in brief: (§1)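 CHO cells stably expressing human or rat M5 were grown in Ham's F-12 with 10% FBS, 20 mM HEPES and 500 μg/mL G418 (37 °C, 5% CO2), then plated at 20 000 cells/well without G418 the day before. Cells were loaded with 1.15 μM Fluo-4 AM for 45 min at 37 °C in HBSS, 20 mM HEPES and 2.5 mM probenecid. Test compound was given as a 10-point 1:3 series from 30 μM final for 2.5 min, then ACh EC20 for 1 min, with calcium read on FDSS7000. EC50 and efficacy came from a four-parameter logistic fit.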

human M4 = molecular target: T2, human M4 (Homo sapiens, UniProt P08173); test: mAChR selectivity, PAM activity at human M4; conditions: result in words
T2 sequence (P08173 1-479): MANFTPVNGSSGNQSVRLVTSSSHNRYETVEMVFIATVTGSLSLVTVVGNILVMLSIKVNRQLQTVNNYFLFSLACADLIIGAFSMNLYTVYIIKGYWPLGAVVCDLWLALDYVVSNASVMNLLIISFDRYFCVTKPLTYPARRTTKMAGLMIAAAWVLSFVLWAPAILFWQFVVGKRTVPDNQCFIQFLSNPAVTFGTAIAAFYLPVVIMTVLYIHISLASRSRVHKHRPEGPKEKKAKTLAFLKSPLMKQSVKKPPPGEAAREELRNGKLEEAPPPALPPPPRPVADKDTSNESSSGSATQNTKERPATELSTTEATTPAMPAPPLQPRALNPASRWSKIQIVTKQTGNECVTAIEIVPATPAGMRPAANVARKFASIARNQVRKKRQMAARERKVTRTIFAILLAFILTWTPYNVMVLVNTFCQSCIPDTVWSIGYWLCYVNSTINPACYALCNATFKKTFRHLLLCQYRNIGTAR

rat M3 = rat M3 (Rattus norvegicus, UniProt P08483); test: mAChR selectivity, PAM activity at rat M3
human M3 = human M3 (Homo sapiens, UniProt P20309); test: mAChR selectivity, PAM activity at human M3
rat M5 = molecular target: T3, rat M5 (Rattus norvegicus, UniProt P08911); test: calcium mobilization assay, rM5-CHO cells, FDSS7000; conditions: PAM, functional calcium assay, n = 3
T3 sequence (P08911 1-531): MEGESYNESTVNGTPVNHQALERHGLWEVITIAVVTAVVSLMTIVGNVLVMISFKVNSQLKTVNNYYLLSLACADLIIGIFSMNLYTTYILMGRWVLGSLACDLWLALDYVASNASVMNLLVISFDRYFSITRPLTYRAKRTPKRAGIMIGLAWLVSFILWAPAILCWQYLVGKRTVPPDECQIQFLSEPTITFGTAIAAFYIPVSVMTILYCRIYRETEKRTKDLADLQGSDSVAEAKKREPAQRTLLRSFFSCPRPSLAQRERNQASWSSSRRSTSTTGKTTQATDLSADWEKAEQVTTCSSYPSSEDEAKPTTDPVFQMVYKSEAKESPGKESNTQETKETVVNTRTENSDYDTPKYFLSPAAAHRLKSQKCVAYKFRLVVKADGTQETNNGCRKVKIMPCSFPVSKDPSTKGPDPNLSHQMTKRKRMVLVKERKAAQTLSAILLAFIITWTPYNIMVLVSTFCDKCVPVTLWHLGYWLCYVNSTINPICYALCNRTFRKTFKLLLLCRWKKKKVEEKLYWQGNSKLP
Method in brief: as §1

[1] = PAM, functional calcium assay, n = 3

Sequence of human M3 (P20309 whole entry): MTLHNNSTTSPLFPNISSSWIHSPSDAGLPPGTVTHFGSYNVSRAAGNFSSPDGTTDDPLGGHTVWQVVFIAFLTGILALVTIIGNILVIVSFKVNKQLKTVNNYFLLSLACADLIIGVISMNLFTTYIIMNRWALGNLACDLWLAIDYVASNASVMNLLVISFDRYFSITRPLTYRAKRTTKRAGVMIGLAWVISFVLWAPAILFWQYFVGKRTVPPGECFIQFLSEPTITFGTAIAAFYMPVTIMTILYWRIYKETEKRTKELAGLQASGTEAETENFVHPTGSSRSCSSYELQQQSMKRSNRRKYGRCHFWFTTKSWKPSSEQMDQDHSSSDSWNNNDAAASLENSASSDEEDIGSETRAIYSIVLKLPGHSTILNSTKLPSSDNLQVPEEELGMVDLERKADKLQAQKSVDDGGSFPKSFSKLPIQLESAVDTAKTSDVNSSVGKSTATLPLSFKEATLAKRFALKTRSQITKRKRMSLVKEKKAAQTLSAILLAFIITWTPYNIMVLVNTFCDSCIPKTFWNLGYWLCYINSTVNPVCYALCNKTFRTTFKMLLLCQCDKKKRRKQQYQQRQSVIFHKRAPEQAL
Sequence of rat M3 (P08483 whole entry): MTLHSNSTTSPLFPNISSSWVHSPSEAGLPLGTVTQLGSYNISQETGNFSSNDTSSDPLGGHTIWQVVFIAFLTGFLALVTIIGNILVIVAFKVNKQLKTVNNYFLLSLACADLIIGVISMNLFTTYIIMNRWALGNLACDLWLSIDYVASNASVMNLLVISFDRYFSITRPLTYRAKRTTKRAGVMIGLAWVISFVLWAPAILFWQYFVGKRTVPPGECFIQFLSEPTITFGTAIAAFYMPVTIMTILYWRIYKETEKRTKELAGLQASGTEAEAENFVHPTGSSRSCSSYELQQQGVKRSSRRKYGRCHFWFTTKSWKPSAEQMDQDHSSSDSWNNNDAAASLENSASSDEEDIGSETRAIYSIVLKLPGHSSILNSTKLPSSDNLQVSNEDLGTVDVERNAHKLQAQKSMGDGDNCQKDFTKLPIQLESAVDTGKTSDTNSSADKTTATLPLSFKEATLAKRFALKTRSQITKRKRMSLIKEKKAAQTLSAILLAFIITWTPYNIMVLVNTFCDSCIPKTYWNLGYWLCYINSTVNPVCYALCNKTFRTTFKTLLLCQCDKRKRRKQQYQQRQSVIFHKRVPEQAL

In the case of CCCN(C(=O)C1CCN(S(=O)(=O)c2ccc3[nH]ncc3c2)CC1)[C@@H]1CCc2c(F)cccc21 [Compound 18g], the “hM5 % ACh Max” value (human M5; [1]) is reported as 74 % ACh Max and 74±6 % ACh Max, the “hM5 pEC50 ± SEM” value (human M5; [1]) is reported as 7.46±0.15 and the “increase in M5 PAM potency relative to 18a” value (human M5; hM5) is reported as over 10 fold. For the same compound, the EC50 (human M5; read-out: hM5 EC50, PAM, functional calcium assay, n = 3) was 41 nM, the “human M4 PAM activity” value (human M4) was “inactive” and the “rat M3 % ACh Max” value (rat M3) was 51 % ACh Max. For the same compound, the EC50 (rat M3; read-out: rat M3 EC50) was 772 nM, the “selectivity for M5 versus M3” value (human M3; M5-preferring PAM) was 10 fold and the “human M3 % ACh Max” value (human M3; PAM activity) was 71 % ACh Max. For the same compound, the EC50 (human M3; read-out: human M3 EC50, PAM activity) was 466 nM, the “rM5 % ACh Max” value (rat M5) was 76 % ACh Max and 76 ± 7 % ACh Max and the “rM5 pEC50 ± SEM” value (rat M5) was 7.13 ± 0.04. For the same compound, the EC50 (rat M5; read-out: rM5 EC50) was 74 nM.
